Screening results as filed in PubChem.
Rows were chosen to be rich in hits. Some 4.8% of all compounds tested hit in one or more screens of this group.
PAFAH1B3 inh = inhibitors of human PAFAH1B3 | AID 492972 | Q15102 | 0.28% of 340,000 active | inhibition, % at 3.39 µM | recombinant PAFAH1B3, FP-rhodamine probe, fluorescence polarization;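 active = inhibition above the screen-wide average of all tested compounds plus 3 SD, cut at about 25% in these data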;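 also: 0% = enzyme with DMSO only and 100% = wells lacking PAFAH1B3 protein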
Target sequence (Q15102 whole entry, looked up): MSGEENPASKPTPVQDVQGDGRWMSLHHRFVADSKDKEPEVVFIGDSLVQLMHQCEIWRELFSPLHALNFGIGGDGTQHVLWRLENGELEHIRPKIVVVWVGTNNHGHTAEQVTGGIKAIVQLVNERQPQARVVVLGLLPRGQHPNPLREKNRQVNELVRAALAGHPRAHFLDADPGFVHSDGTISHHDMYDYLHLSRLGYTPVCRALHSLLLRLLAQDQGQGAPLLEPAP
PAFAH1B2 inh = inhibitors of human PAFAH1B2 | recombinant PAFAH1B2, FP-rhodamine activity probe, fluorescence polarization | inhibition, % at 3.39 µM | 1.2% of 340,000 active | AID 492953;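 active = inhibition above the mean of all tested compounds plus 3 SD, cut at about 24% in these data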;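 also: 0% = enzyme with DMSO and 100% = wells lacking PAFAH1B2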
UCH37 inh = blocks the human deubiquitinase UCH37. Q9Y5K5. purified proteasome/UCH37, Ub-AMC cleavage fluorescence. inhibition, % (test concentration not listed). 0.33% of 330,000 active. AID 588478;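 active = mean inhibition over replicate wells above about 20%, limit read from the data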;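 also: 0% = compound-free wells with enzyme and 100% = wells lacking proteasome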
Target sequence (Q9Y5K5 whole entry, looked up): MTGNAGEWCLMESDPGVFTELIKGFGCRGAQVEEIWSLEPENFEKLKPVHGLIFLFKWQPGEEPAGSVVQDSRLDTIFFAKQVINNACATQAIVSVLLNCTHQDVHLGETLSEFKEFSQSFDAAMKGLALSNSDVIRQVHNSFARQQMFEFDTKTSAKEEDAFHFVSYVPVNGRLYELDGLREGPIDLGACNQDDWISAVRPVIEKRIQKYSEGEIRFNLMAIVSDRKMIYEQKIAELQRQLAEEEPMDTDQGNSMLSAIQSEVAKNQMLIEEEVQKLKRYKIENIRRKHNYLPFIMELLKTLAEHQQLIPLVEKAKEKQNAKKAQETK
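Material: Human UCH37 enzyme supplied as purified proteasome complex | Schedule: 30 min preincubation with enzyme, 25 min cleavage at room temperature | Detection: AMC fluorescence 355/460 nm | Measure: % inhibition of Ub-AMC cleavage fluorescence | Controls: Wells without proteasome as full block, compound-free enzyme plus substrate as uninhibited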
GRIN3A LBD mod = NR3A (human) ligand-binding domain modulation. NR3A LBD differential scanning fluorimetry, Tm shift; 0% = protein alone, 100% = glycine-bound protein. 2.5% of 340,000 active. Tm shift relative to glycine control, % at 25 µM;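 active = melting temperature shift of at least 10% of the positive control shift, at one fixed dose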
PAFAH2 inh = PAFAH2 (human) inhibition. Q99487. recombinant PAFAH2, FP-rhodamine activity probe, fluorescence polarization. inhibition, % at 3.39 µM. 0.99% of 340,000 active;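 active = inhibition above the mean over all tested compounds plus 3 SD, cut at about 30% in these data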;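 also: inhibitors block probe labeling of enzyme so polarization drops; 0% = enzyme with DMSO and 100% = wells lacking PAFAH2 protein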
pPAFAH inh = pPAFAH (human) enzyme inhibition | Q13093 | recombinant pPAFAH, FP-rhodamine probe fluorescence polarization | inhibition, % at 3.39 µM | 1.5% of 330,000 active | AID 463082;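 active = inhibition above the mean inhibition across the screen plus 3 SD, cut at about 25% in these data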;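 also: inhibitors block binding of the rhodamine activity-based probe so polarization drops; 0% = enzyme with DMSO and 100% = wells lacking pPAFAH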
Active calls of the source: *.

`C=CCn1cnc2c(c1=O)c1nc3ccccc3nc1n2/N=C/c1cccc(OC)c1` gave PAFAH1B3 inh 0, PAFAH1B2 inh 1, GRIN3A LBD mod 11* and PAFAH2 inh 1.
CC(C)C(=O)NC(c1cccc([N+](=O)[O-])c1)c1ccc2cccnc2c1O (stereo not given) was read as PAFAH1B3 inh 14, PAFAH1B2 inh 4, UCH37 inh 5, GRIN3A LBD mod -9, PAFAH2 inh 2 and pPAFAH inh 14.
`Nc1cc2c(cc1Br)-c1ccc(F)cc1C2O` (stereo not given) gave PAFAH1B3 inh 11, PAFAH1B2 inh 3, UCH37 inh 5, GRIN3A LBD mod 18* and PAFAH2 inh 8.
Screening CCOC(=O)c1c(C)[nH]c(C(=O)NN=Cc2ccc(OC)c(OC)c2)c1C returned UCH37 inh 1.
`COc1ccc(C)cc1NS(=O)(=O)c1ccc2c(c1)n(C)c(=O)n2C` gave PAFAH1B3 inh 0, PAFAH1B2 inh -3, UCH37 inh 2, GRIN3A LBD mod -2, PAFAH2 inh 1 and pPAFAH inh 1.
Screening Cc1[nH]c2ccccc2c1C(=O)/C=C/c1ccccc1 returned PAFAH1B3 inh -1, PAFAH1B2 inh -2, UCH37 inh 4, GRIN3A LBD mod -2, PAFAH2 inh -4 and pPAFAH inh -3.
Screening COc1cc(/C=C2\SC(=O)N(c3ccc(Cl)cc3)C2=O)cc([N+](=O)[O-])c1O returned PAFAH1B3 inh 12, PAFAH1B2 inh 8, UCH37 inh 6, GRIN3A LBD mod 14* and PAFAH2 inh 19.
`COc1ccc(C(=O)O/N=C(\N)c2ccccc2Cl)cc1OC` gave PAFAH1B3 inh 8, PAFAH1B2 inh 5, UCH37 inh 4, GRIN3A LBD mod -5, PAFAH2 inh 7 and pPAFAH inh 7.
COc1ccc2nc(NC(=O)c3ccccc3C(=O)O)sc2c1 was read as PAFAH1B3 inh 12, PAFAH1B2 inh 0, UCH37 inh 0, GRIN3A LBD mod -1, PAFAH2 inh 0 and pPAFAH inh 2.
For Cc1cc(SCC(=O)N/N=C/c2ccc(O)cc2O)nc2ccccc12 the results were PAFAH1B3 inh 13, PAFAH1B2 inh 3, GRIN3A LBD mod 26*, PAFAH2 inh -1 and pPAFAH inh 18.
`Cc1ccc(C)c(NC(=O)COc2coc(CN3CCc4ccccc4C3)cc2=O)c1` gave PAFAH1B3 inh 1, PAFAH1B2 inh 3, UCH37 inh 1, GRIN3A LBD mod 1, PAFAH2 inh 3 and pPAFAH inh 8.
For CCOC(=O)c1ccccc1NC(=O)COC(=O)C1=COCCO1 the results were PAFAH1B3 inh -1, PAFAH1B2 inh 1, UCH37 inh 1, GRIN3A LBD mod 2, PAFAH2 inh 5 and pPAFAH inh 1.
For Cc1ccc(NC(=O)CSc2n[nH]c(-c3ccncc3)n2)cc1C the results were PAFAH1B3 inh 0, PAFAH1B2 inh 4, UCH37 inh 5, GRIN3A LBD mod -29, PAFAH2 inh -3 and pPAFAH inh 29*.
COc1ccc2c(c1)[nH]c1c(N3CCN(Cc4ccc5c(c4)OCO5)CC3)ncnc12 was read as PAFAH1B3 inh 1, PAFAH1B2 inh 7, UCH37 inh -8, GRIN3A LBD mod -10, PAFAH2 inh -2 and pPAFAH inh 31*.
Screening CCOc1ccc(OCCC(=O)OCC(=O)NC2CCCC2)cc1 returned PAFAH1B3 inh 8, PAFAH1B2 inh 3, UCH37 inh 3, GRIN3A LBD mod 3, PAFAH2 inh -4 and pPAFAH inh 30*.
Screening S=c1[nH]nc(C2CCCCC2)n1N=Cc1ccncc1 returned UCH37 inh 5.
`O=C(CNC(=O)c1ccc(S(=O)(=O)N2CCCC2)cc1)NN=Cc1ccc(Cl)cc1` gave UCH37 inh 1.
Screening CSc1n[nH]c2nc3c(c(=O)n12)C1(CCCCC1)Cc1ccccc1-3 returned PAFAH1B3 inh 10, PAFAH1B2 inh 91*, UCH37 inh -37, GRIN3A LBD mod -5, PAFAH2 inh 44* and pPAFAH inh 6.
Screening COc1cc(/C=N/Nc2nc3ccccc3[nH]2)ccc1O returned PAFAH1B3 inh 4, PAFAH1B2 inh -2, GRIN3A LBD mod 15*, PAFAH2 inh -2 and pPAFAH inh 4.
Screening O=S(=O)(NN=Cc1ccc2c(c1)OCCO2)c1ccc(Cl)cc1 returned UCH37 inh 4.
Screening c1ccc(Nc2nc(-c3cccnc3)cs2)nc1 returned PAFAH1B3 inh 3, PAFAH1B2 inh 7, UCH37 inh 2, GRIN3A LBD mod 34*, PAFAH2 inh 14 and pPAFAH inh 2.
`Cc1ccc2[nH]c3c(N4CCN(Cc5ccc6c(c5)OCO6)CC4)ncnc3c2c1` gave UCH37 inh -29.
For COc1cccc(/C=C2\SC(=S)N(N3C(=O)CCCC3=O)C2=O)c1 the results were PAFAH1B3 inh 6, PAFAH1B2 inh 8, UCH37 inh 8, GRIN3A LBD mod 24*, PAFAH2 inh 13 and pPAFAH inh 3.
Cc1ccc(C)c(N2C(=N)S/C(=C\c3ccc(-c4ccccc4C(=O)O)o3)C2=O)c1 was read as PAFAH1B3 inh 6, PAFAH1B2 inh 5, UCH37 inh 9, GRIN3A LBD mod 5, PAFAH2 inh 19 and pPAFAH inh 22.
For O=C(Nc1cccc(O)c1)c1cc2nc(-c3ccccc3)cc(-c3ccccc3)n2n1 the results were PAFAH1B3 inh 23, PAFAH1B2 inh 22, UCH37 inh -108, GRIN3A LBD mod 20*, PAFAH2 inh 29 and pPAFAH inh -4.
CCn1c(=NC(=O)c2ccc(S(=O)(=O)N(C)C)cc2)sc2cccc(OC)c21 was read as PAFAH1B3 inh 4, PAFAH1B2 inh -8, UCH37 inh -430, GRIN3A LBD mod 10*, PAFAH2 inh -1 and pPAFAH inh -2.
Screening Cc1ccccc1S(=O)(=O)Cc1ccc(C(=O)NCCCN2CCN(C)CC2)o1 returned PAFAH1B3 inh 7, PAFAH1B2 inh -1, UCH37 inh 5, GRIN3A LBD mod 1, PAFAH2 inh -4 and pPAFAH inh 3.
For COc1cc(C(=O)Oc2cccc(C=NNC(=O)c3cc(C)[nH]n3)c2)cc(OC)c1OC the results were UCH37 inh 0.
`O=C(N/N=C/c1ccc(-c2cccc(C(F)(F)F)c2)o1)c1ccccc1Br` gave PAFAH1B3 inh -2, PAFAH1B2 inh -2, GRIN3A LBD mod 15*, PAFAH2 inh -3 and pPAFAH inh -4.
Screening COc1ccc(N/N=C(\C#N)C(=N)SCc2ccccc2)cc1 returned PAFAH1B3 inh 4, PAFAH1B2 inh 7, GRIN3A LBD mod 29* and PAFAH2 inh 10.
Screening CC(C)NC(=O)N(C)C[C@H]1Oc2c(NC(=O)Nc3ccc(C(F)(F)F)cc3)cccc2C(=O)N([C@H](C)CO)C[C@@H]1C returned PAFAH1B3 inh -5, PAFAH1B2 inh 1, UCH37 inh -3, GRIN3A LBD mod 1, PAFAH2 inh 1 and pPAFAH inh 15.
Screening O=C(O)c1cc2cc(Cl)cc(Cl)c2oc1=O returned PAFAH1B3 inh -5, PAFAH1B2 inh -1, UCH37 inh 2, GRIN3A LBD mod -4, PAFAH2 inh 11 and pPAFAH inh 27*.
For O=C(CSc1ccc(Cl)cc1)Nc1cccc(-c2nnc(-c3ccco3)o2)c1 the results were PAFAH1B3 inh 7, PAFAH1B2 inh 7, UCH37 inh 0, GRIN3A LBD mod 11*, PAFAH2 inh 3 and pPAFAH inh 3.
Cc1ccc(SCC(=O)OCC(=O)Nc2ccc3[nH]c(=O)[nH]c3c2)cc1C was read as PAFAH1B3 inh 6, PAFAH1B2 inh 2, UCH37 inh 2, GRIN3A LBD mod -2, PAFAH2 inh 1 and pPAFAH inh 0.
Screening COc1cc(C=NNS(=O)(=O)c2ccccc2)ccc1OS(=O)(=O)c1ccc(C)cc1 returned UCH37 inh 6.
